Source: PubChem BioAssay (Johns Hopkins Ion Channel Center)
MrgX1 allo act – positive allosteric modulators of MrgX1, primary screen, HEK293 cells, Fluo-4 calcium flux; Mas-related G-protein coupled receptor member X1 (Homo sapiens), Q96LB2; AID 588675, 2011; B-score at 10 µM; 310,000 tested, 0.63% active; FDSS; active compounds read high;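 active = plate-corrected calcium response at least 3 library SD above typical, normal starting fluorescence, not activating the receptor alone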;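 note: compound read alongside a low EC10 to EC30 dose of BAM8-22 agonist; peak minus trough fluorescence over baseline measured at the second addition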
MrgX1 antag – antagonists of human MrgX1 receptor, primary screen, HEK293 cells, Fluo-4 calcium flux. AID 588676, 2011. BAM8-22 antagonism; active compounds read low. 310,000 tested, 1.3% active. B-score at 10 µM;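 active = calcium-response B-score plate-corrected more than 3 library SD below zero, starting fluorescence within 5 deviations, no agonist response on first addition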;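 note: peak minus trough fluorescence over baseline after final BAM8-22 challenge near maximal dose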
RGS4 block – RGS4 inhibitors, primary screen, cell-based, HEK293 M3R inducible RGS4, calcium flux; 310,000 tested, 0.45% active; B-score at 10 µM; Fluo-4 calcium flux; active compounds read high; triggered by carbachol at its EC20; AID 463165, 2010; Regulator of G-protein signaling 4 (Homo sapiens), P49798;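 active = B-score, a plate-corrected calcium signal, over three deviations above library mean, with baseline fluorescence within five deviations of library mean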;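 note: RGS4 expression induced by doxycycline in cells with stable M3 receptor; B-score is computed from the integrated fluorescence ratio over baseline after carbachol; higher B-score means a larger calcium signal and so more RGS4 inhibition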
Target sequence (P49798 whole entry, looked up): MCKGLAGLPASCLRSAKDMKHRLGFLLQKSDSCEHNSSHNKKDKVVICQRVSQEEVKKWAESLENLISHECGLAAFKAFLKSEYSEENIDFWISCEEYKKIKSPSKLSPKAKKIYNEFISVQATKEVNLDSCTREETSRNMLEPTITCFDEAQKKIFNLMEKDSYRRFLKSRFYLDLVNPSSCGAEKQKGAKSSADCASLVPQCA
MrgX1 ag – agonists of human MrgX1 receptor, primary screen, HEK293 cells, Fluo-4 calcium flux. Mas-related G-protein coupled receptor member X1 (Homo sapiens), Q96LB2. Fluo-4 calcium fluorescence, agonist mode; active compounds read high. B-score at 10 µM. 310,000 tested, 0.44% active;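 active = calcium response B-score plate-corrected fluorescence ratio at least 3 library SD, with starting fluorescence B-score inside 5 SD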
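Material: HEK293 cells stably expressing human MrgX1 receptor | Quantity: 15,000 cells per well | Times: Cells plated overnight, dye loaded 0.5 h 37 °C, 0.5 h room temperature | Measured by: Kinetic Fluo-4 NW fluorescence of intracellular calcium | Control set: Positive and negative controls per plate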
RGS4 pot – RGS4 potentiators or activators, primary screen, cell-based, HEK293 M3R inducible RGS4, calcium flux. AID 463111, 2010. 310,000 tested, 0.92% active. carbachol calcium flux Fluo4; active compounds read low. B-score at 10 µM;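 active = B-score of the integrated calcium signal more than 4 SD below the library mean, with starting fluorescence not abnormally high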;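 note: negative B-score means reduced calcium response which marks RGS4 activation or potentiation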
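Material: Inducible-RGS4 HEK293 cells carrying M3 receptor; also added: carbachol at ECmax as muscarinic agonist stimulus; incubation: compound preincubation 20 min at room temperature before agonist; signal: Fluo4-AM (2 µM) calcium-flux fluorescence, kinetic read; measure: integrated calcium ratio converted to B score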
RGS4 act valid – reduced carbachol calcium response, RGS4-induced M3R cells, confirmation, RGS4 activator project, cell-based, HEK293 M3R/RGS4 inducible, calcium flux, duplicate | 1,100 tested, 89% active | shares compounds with RGS4 pot | AID 602282, 2012 | carbachol calcium flux Fluo4 | inhibition, % at 10 µM;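 active = inhibition above 3 SD of the buffer control wells, cut at about 41% in these data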;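 note: signal is the integrated peak-minus-minimum Fluo4 fluorescence over baseline ratio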
M3R Ca counter – activity in cells without induced RGS4 expression; AID 602283; shares compounds with RGS4 pot; HEK293 M3R non-induced RGS4, Fluo4 calcium flux; after carbachol challenge at its EC90; inhibition, % at 10 µM; 1,100 tested, 82% active;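 active = inhibition exceeding 3 SD of buffer-only control wells, cut at about 26% in these data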;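 note: percent drop in integrated peak-minus-baseline over baseline Fluo4 ratio after carbachol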
The depositor's hits bear a star; i = inactive; / = no result shown. A selection: hits, their analogues and other compounds. The true share with any hit is near 3.5%.

SMILES | MrgX1 allo act | MrgX1 antag | RGS4 block | MrgX1 ag | RGS4 pot | RGS4 act valid | M3R Ca counter
Cc1ccc(NC2=NC(c3ccc(F)cc3)n3c(nc(C)cc3=O)N2)c(C)c1 (stereo unspecified) | i | i | i | i | i | / | /
Cn1cc(S(=O)(=O)NC2CCCCC2)c(=O)n(C)c1=O | i | i | i | i | i | / | /
OC(C#CCCN1CCCCC1)(c1ccccc1)C1CCCCC1 (stereo unspecified) | i | i | i | i | -9* | 92* | 96*
CC1(C)CC(=O)C(C2C3=C(CC(C)(C)CC3=O)Oc3ccccc32)C(=O)C1 (stereo unspecified) | i | i | i | i | i | / | /
Cc1c(OCC(=O)N(C)C)ccc2c3c(c(=O)oc12)CCCCC3 | i | i | i | i | -7.9* | 64* | 32*
Cc1ccc(/C=N/NC(=O)CNC(=O)c2cccc([N+](=O)[O-])c2C)o1 | i | i | i | i | i | / | /
Cc1nn(-c2ccccc2)c(C)c1/C=N/NC(=O)c1cc(-c2cccs2)[nH]n1 | i | i | i | i | i | / | /
CCSc1nc2sc3c(c2c(=O)n1-c1ccccc1)CCN(C(C)C)C3 | i | i | i | i | -7.9* | 64* | 0
COC(=O)c1ccc(CN2CCCC(CCC(=O)NCc3ccc(C)o3)C2)cc1 (stereo unspecified) | i | i | i | i | -9* | 88* | 71*
CC(C)CC(NC(=O)c1ccc(Cl)cc1)C(=O)OCC(=O)c1ccc2c(c1)NC(=O)CO2 (stereo unspecified) | i | i | i | i | -12* | 90* | 80*
COc1ccc(-c2csc3ncnc(N4CCN(Cc5ccccc5)CC4)c23)cc1 | i | i | i | i | -7.7* | 0 | 0
Cc1cc(C)c(C)c(S(=O)(=O)NCCN2CCOCC2)c1C | i | i | i | i | i | / | /
CCCN1CCN(c2ncnc3scc(C4COc5ccccc5O4)c23)CC1 (stereo unspecified) | i | i | i | i | -12* | 92* | 62*
COc1cc(NC(=O)Nc2cccc(Cl)c2)c(OC)cc1NC(=O)CN1CCCCC1 | i | i | i | i | -11* | 38* | 0
COc1ccccc1C/C(N)=N/OC(=O)COc1ccc(C)cc1 | i | i | i | i | i | / | /
Cc1ccc(C2=NC3(CCCCC3)NC2=S)cc1 | i | i | i | i | i | / | /
Cc1nc(CN2CCN(Cc3nc(C(c4ccccc4)c4ccccc4)no3)CC2)cs1 | i | i | i | i | -13* | 92* | 79*
CCOC(=O)C1(CC2CCCCO2)CCN(Cc2cn[nH]c2-c2cccc(F)c2)CC1 (stereo unspecified) | i | i | i | i | i | / | /
CCC1Oc2ccccc2C(=O)N(CC(=O)c2ccc3c(c2)OCCO3)C1=O (stereo unspecified) | i | i | i | i | -8.1* | 72* | 84*
CC1CCN(CCCCOc2ccc(C(C)(C)C)cc2)CC1 | i | i | i | i | -9.6* | 93* | 60*
COc1ccc(S(=O)(=O)N2CCOC2CNC(=O)C(=O)NCc2ccc3c(c2)OCO3)cc1 (stereo unspecified) | i | i | i | i | i | / | /
Cc1ccc(C)c(S(=O)(=O)N2CCN(C(=O)CCC(=O)c3cc(C)sc3C)CC2)c1 | i | i | i | i | i | / | /
O=C(c1ccc(F)cc1)C(C(=O)N1CCCCC1)n1ccccc1=O (stereo unspecified) | i | i | i | i | i | / | /
O=C(CCN1CCc2ccccc21)c1ccc2c(c1)OCCO2 | i | i | i | i | i | / | /
O=C(Cn1cnc2c(nnn2Cc2ccc(F)cc2)c1=O)Nc1ccc2c(c1)OCCO2 | i | i | i | i | i | / | /
O=C(CCNc1ccc(F)c(Cl)c1)c1ccco1 | i | i | i | i | i | / | /
Nc1c(C(=O)N/N=C/c2cccnc2)oc2nc(-c3ccco3)cc(-c3ccco3)c12 | i | i | i | i | i | / | /
